This is an account of results in ChEMBL document CHEMBL1122782, “Bulky amine analogues of ketoprofen: potent antiinflammatory agents” (J Med Chem, 1984).

Holding throughout (assay type): functional
Assay [1] concerns Rattus norvegicus. Kind of assay: The mean increase in paw volume was compared between drug treated groups and placebo to calculate the percent inhibition in rats at 0.08 mmol/kg by carrageenan Edema Assay; 60-69.
For assay [2], the system named is Rattus norvegicus. Kind of assay: The percent inhibition was calculated from the average differences in hind paw volume between the adjuvant injected controls and the adjuvant-injected medicated rats at 0.08 mmol/kg; 70-79.
Assay [3] is filed under the species Rattus norvegicus. Kind of assay: Compound was evaluated for highest non-ulcerogenic dose (less than 50% ulcer incidence). The following applies: read-out: ED50. In a few lines:
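Taken from the 21-day adjuvant arthritis test in male Sprague-Dawley rats dosed orally each day from the day of adjuvant injection. Small intestines and stomachs were examined for ulceration at the end. The value is the highest dose giving less than 50% ulcer incidence.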

In assay [4] the test system is Rattus norvegicus. Kind of assay: Antiinflammatory efficacy is measured by the percent inhibition of paw volume during the 3 week adjuvant arthritis test at 0.08 mM/kg (24.6 mg). In a few lines: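 Male Sprague-Dawley rats (200–230 g) were used in groups of eight. Each received 0.1 mL of 0.6% M. butyricum in heavy mineral oil into the plantar tissue of one hind paw. Daily oral gavage in 1% gum tragacanth or corn oil-water emulsion began on the injection day and ran 21 days. Total hind paw volume was measured by mercury displacement, and inhibition was taken versus vehicle-treated adjuvant controls.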

Assay [5] concerns Rattus norvegicus. As to the kind of experiment: The mean increase in paw volume was compared between drug treated groups and placebo to calculate the percent inhibition in rats at 0.08 mmol/kg by carrageenan Edema Assay; 40-49.
The test system of assay [6] is Rattus norvegicus. Kind of assay: The percent inhibition was calculated from the average differences in hind paw volume between the adjuvant injected controls and the adjuvant-injected medicated rats at 0.08 mmol/kg; 60-69. The note with it: Rattus norvegicus.
The test system of assay [7] is Rattus norvegicus. As to the kind of experiment: Ulcerogenicity was measured in intestine during the 3 week adjuvant arthritis test, no of animals with ulcers out of 72 animals tested at 0.08 mM/kg (24.6 mg) was reported. In a few lines:
(§1)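 In the 21-day adjuvant arthritis model, male Sprague-Dawley rats (200–230 g) received an M. butyricum mineral-oil suspension into one hind paw. They were dosed daily by gavage from the day of injection. At the end of the study the rats were killed, and the small intestines were examined for ulcers. Results are given as the number of ulcerated animals over the number tested.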

Assay [8] has as its system Rattus norvegicus. Kind of assay: Ulcerogenicity was measured in intestine during the 3 week adjuvant arthritis test, no of animals with ulcers out of 55 animals tested at 0.50 mM/kg (154 mg) was reported. In a few lines: as §1
Assay [9] concerns Rattus norvegicus. As to the kind of experiment: Ulcerogenicity was measured in stomach during the 3 week adjuvant arthritis test, no of animals with ulcers out of 55 animals tested at 0.50 mM/kg (154 mg) was reported. In a few lines:
(§2)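 Male Sprague-Dawley rats (200–230 g) were injected in the plantar tissue of one hind paw with 0.1 mL of 0.6% M. butyricum suspension in heavy mineral oil. Daily oral gavage began on the day of adjuvant injection and ran for the 21 days, with drug suspended in 1% gum tragacanth or a corn oil-water emulsion. At the end the rats were sacrificed and the small intestine and stomach were examined for ulcers. Results are given as animals with ulcers/animals tested.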

For assay [10], the system named is Rattus norvegicus. Kind of assay: Ulcerogenicity was measured in stomach during the 3 week adjuvant arthritis test, no of animals with ulcers out of 72 animals tested at 0.08 mM/kg (24.6 mg) was reported. In a few lines:
as §2

Assay [11] deals with Rattus norvegicus. As to the kind of experiment: Ulcerogenicity was measured in stomach during the 3 week adjuvant arthritis test, no of animals with ulcers out of 8 animals tested at 0.41 mM/kg (126 mg) was reported. In a few lines: as §2
For assay [12], the system named is Rattus norvegicus. As to the kind of experiment: Antiinflammatory efficacy is measured by the weight gain in rats during the 3 week adjuvant arthritis test at 0.50 mM/kg (154 mg). In a few lines:
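Male Sprague-Dawley rats (200–230 g), eight per group, received 0.1 mL of 0.6% M. butyricum in heavy mineral oil (negative controls: mineral oil) into one hind-paw plantar tissue. Daily gavage in 1% gum tragacanth or corn oil-water emulsion began on the injection day, for 21 days. Weight gain is expressed as (treated − adjuvant control)/(negative control − adjuvant control) × 100.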

Assay [13] has as its system Rattus norvegicus. As to the kind of experiment: Ulcerogenicity was measured in intestine during the 3 week adjuvant arthritis test, no of animals with ulcers out of 8 animals tested at 0.41 mM/kg (126 mg) was reported. In a few lines:
as §2

The subject of assay [14] is Rattus norvegicus. As to the kind of experiment: Antiinflammatory efficacy is measured by the weight gain in rats during the 3 week adjuvant arthritis test at 0.08 mM/kg (24.6 mg). In a few lines: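 Rats were adjuvant-injected (M. butyricum in mineral oil, one hind paw) or given a mineral-oil placebo. They were dosed by gavage daily for 21 days from the injection day, with vehicle only for both control groups, then weighed at the end. Weight gain % = (treated − adjuvant control)/(negative control − adjuvant control) × 100.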

In the case of `CC1CN(CC(C)c2cccc(C(=O)c3ccccc3)c2)CC(C)O1` (centres undefined), the inhibition in vivo (in general, the share of the control response that was lost under treatment) at 80 µmol/kg in the assay on Rattus norvegicus [1] was 60%; in the assay on Rattus norvegicus [2], 70%.

For `CCCCC1C(=O)N(c2ccccc2)N(c2ccccc2)C1=O` [PHENYLBUTAZONE], the highest non-ulcerogenic dose in the assay filed under Rattus norvegicus [3] is 40 µmol/kg. For the same compound, in the assay with Rattus norvegicus [4], the Inhibition (usually the percentage by which the read-out fell short of the control) worked out at 66%. Also, the inhibition in vivo at 80 µmol/kg in the assay on Rattus norvegicus [5] is 40%; in the assay on Rattus norvegicus [6], 60%. Besides, the Ulcerogenic index is 11 in the assay on Rattus norvegicus [7]; 36 with Rattus norvegicus [8]; 17 with Rattus norvegicus [9]; 14 in the assay with Rattus norvegicus [10]; 3 in the assay with Rattus norvegicus [11]; 2 in the assay on Rattus norvegicus [13]. Further, the figures for the Weight gain in the assay on Rattus norvegicus [12] and in the assay with Rattus norvegicus [14] were 41% and 21%, respectively.
